Experimental data from ChEMBL document CHEMBL5042537, “Synthesis and Characterization of 5-(2-Fluoro-4-[11C]methoxyphenyl)-2,2-dimethyl-3,4-dihydro-2H-pyrano[2,3-b]pyridine-7-carboxamide as a PET Imaging Ligand for Metabotropic Glutamate Receptor 2” (J Med Chem, 2022).
Activity calls are given as the source filed them. The calls are words filed in the database; no cut-off is given here.

What was measured:
[1] = Stability of the compound in rat plasma measured at 60 min; type: ADME, cell-free; conditions: read-out: Stability
Method in brief: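 Compound (2.5 μL of 1 mM DMSO stock) was incubated in 100 μL rat serum at 37 °C for 60 min, then quenched with ice-cold acetonitrile and centrifuged. Supernatant was analysed by HPLC against an internal standard. Stability = peak area at 60 min / peak area at 0 min × 100%; at least three repeats.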

[2] = Lipophilicity, LogD at pH 7.4 of the compound by shake flask method; type: physicochemical; conditions: buffer
Method in brief: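 Shake-flask method: 0.1 mg compound in n-octanol/PBS pH 7.4 (1.0 mL each), vortexed 1 min and shaken at 37 °C overnight. Each phase was quantified by HPLC peak area at 254 nm, and LogD = log(octanol/PBS). Run at least three times.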

[3] = Stability of the compound in rat liver microsome measured at 60 min; type: ADME; conditions: liver microsomes, read-out: Stability
Method in brief: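 Compound (1.5 μL of 1 mM DMSO stock) in PBS was preincubated at 37 °C, then Sprague–Dawley rat liver microsomes and NADPH (10 mM stock) were added. After 60 min at 37 °C, reactions were quenched with cold acetonitrile and analysed by HPLC against an internal standard. Stability = 60 min/0 min peak area × 100%; at least three repeats.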

[4] = target: T1, Metabotropic glutamate receptor 2 (Homo sapiens, UniProt Q14416); assay: Negative allosteric modulation activity at human recombinant mGlur2 at 30 nM by cAMP Glosensor assay; type: functional; conditions: filed as negative allosteric modulator
Method in brief: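 Flp-In T-REx-293 cells with tetracycline-inducible mGluR2 (induced with 1 μg/mL tetracycline) were transfected with pGloSensor-21F and plated at 15,000 cells/well in BME with 1% dialyzed FBS. Split-luciferase cAMP read-out was taken with 0.1 μM isoproterenol and increasing L-glutamate. Glutamate curves were fitted to an allosteric operational model; three independent assays in triplicate.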
Target sequence in this assay (Q14416 19-872 limits assumed): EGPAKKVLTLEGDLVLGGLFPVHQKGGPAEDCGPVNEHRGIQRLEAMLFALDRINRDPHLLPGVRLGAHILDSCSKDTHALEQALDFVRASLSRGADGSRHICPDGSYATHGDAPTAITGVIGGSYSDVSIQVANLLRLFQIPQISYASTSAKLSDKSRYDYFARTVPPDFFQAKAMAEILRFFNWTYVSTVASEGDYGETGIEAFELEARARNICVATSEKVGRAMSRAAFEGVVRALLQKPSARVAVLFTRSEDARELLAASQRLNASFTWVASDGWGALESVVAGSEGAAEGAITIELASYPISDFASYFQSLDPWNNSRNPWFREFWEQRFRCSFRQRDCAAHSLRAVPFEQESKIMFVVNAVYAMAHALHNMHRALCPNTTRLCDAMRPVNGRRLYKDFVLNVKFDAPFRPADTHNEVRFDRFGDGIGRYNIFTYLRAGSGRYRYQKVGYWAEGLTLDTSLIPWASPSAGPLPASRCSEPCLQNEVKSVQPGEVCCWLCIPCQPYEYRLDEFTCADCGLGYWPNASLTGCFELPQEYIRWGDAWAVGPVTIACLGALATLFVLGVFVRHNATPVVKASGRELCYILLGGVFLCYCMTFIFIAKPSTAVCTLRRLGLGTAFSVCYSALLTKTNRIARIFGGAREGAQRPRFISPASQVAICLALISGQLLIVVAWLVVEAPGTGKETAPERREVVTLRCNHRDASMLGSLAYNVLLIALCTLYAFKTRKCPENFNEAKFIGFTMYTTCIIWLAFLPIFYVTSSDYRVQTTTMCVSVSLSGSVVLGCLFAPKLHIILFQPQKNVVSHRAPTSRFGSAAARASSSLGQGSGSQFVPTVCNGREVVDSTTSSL

[5] = target: T1, Metabotropic glutamate receptor 2; assay: Binding affinity to human recombinant mGlur2 assessed as inhibition constant by cAMP Glosensor assay
Target sequence in this assay (Q14416 whole entry): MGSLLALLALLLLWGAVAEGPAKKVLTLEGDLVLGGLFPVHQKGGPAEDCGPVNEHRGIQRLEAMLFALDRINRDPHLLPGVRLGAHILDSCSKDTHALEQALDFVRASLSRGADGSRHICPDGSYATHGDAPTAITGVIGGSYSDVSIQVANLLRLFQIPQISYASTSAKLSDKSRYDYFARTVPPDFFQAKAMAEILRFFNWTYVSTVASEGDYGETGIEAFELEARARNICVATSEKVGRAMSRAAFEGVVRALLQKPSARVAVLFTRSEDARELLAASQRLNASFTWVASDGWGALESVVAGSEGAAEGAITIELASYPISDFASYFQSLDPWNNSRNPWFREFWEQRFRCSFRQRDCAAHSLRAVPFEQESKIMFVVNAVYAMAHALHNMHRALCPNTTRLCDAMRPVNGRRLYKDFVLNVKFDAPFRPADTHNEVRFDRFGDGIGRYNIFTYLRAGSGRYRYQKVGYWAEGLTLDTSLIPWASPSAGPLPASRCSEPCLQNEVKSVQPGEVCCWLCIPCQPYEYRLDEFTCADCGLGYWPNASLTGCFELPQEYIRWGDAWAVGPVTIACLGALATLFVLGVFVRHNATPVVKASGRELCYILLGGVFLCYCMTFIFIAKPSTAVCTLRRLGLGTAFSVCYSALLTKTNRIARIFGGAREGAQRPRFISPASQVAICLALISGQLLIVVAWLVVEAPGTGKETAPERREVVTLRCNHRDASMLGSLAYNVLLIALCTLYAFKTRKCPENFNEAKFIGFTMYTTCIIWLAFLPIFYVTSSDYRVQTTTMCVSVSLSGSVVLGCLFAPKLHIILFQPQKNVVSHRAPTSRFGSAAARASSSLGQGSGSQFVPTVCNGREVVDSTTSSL

[6] = Permeability of the compound in Sprague-Dawley rat brain striatum at 1 to 30 mins by CT scan; type: ADME, tissue-based; conditions: time 1-30 min
Method in brief: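 Male Sprague–Dawley rats under isoflurane anaesthesia were injected iv via tail vein with the [11C] tracer (63.0–87.3 MBq). Dynamic PET ran for 60 min, reconstructed by MLEM, with a CT scan for attenuation correction. Striatal SUV time-activity curves were derived, and images were summed over 1–30 min.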

[7] = Drug uptake in Sprague-Dawley rat brain hypothalamus mGlr2 rich region assessed as decrease in drug accumulation pretreated with 4-(8-bromo-2-oxo-2,3-dihydro-1H-benzo[b][1,4]diazepin-4-yl)picolinonitrile at 0.2 mg/kg, iv for 1 min before administration of tracer injection by CT scan; type: ADME, organism-based; conditions: in vivo
Method in brief: (§1)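 Male Sprague–Dawley rats (285–421 g) under isoflurane received [11C] tracer (63.0–87.3 MBq) iv via tail vein, followed by 60 min dynamic PET with CT for attenuation correction. Blockers were given iv 1 or 20 min before tracer, at 0.5 mg/kg (10% ethanol/5% Tween-80/saline) or 0.2 mg/kg (10% DMSO/5% Tween-20/PBS). Regional accumulation was taken over 2–30 min and compared with baseline scans.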

[8] = Drug uptake in Sprague-Dawley rat brain cerebellum mGlr2 rich region assessed as decrease in drug accumulation pretreated with 4-(8-bromo-2-oxo-2,3-dihydro-1H-benzo[b][1,4]diazepin-4-yl)picolinonitrile at 0.2 mg/kg, iv for 20 min before administration of tracer injection by CT scan; type: ADME, organism-based; conditions: in vivo; method in brief: as §1
[9] = Drug metabolism in Cynomolgus monkey plasma assessed as parent compound remaining pretreated with 4-(4-fluorophenyl)-5-((1-methyl-1H-pyrazol-3-yl)methoxy)picolinamide at 1 mg/kg, iv for 20 mins before administration of tracer injection measured after 30 mins by CT scan; type: ADME, organism-based, Macaca fascicularis; conditions: read-out: Stability
Method in brief: (§2)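 Cynomolgus monkey (female, 5.0 kg) given tracer as a 3 min iv infusion, with blocker 1.0 mg/kg iv 20 min before. Plasma samples from 5–120 min were analysed by automated column-switching radioHPLC (capture column, then C18 with acetonitrile:0.1 M ammonium formate 45:55, 0.1% TFA). Eluate was collected in 1 min fractions and gamma-counted to give percent parent.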

[10] = Permeability of the compound across blood brain barrier in Sprague-Dawley rat after 4 mins by CT scan; type: ADME, tissue-based
Method in brief: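 Male Sprague–Dawley rats (285–421 g) under isoflurane (1.0–1.5%) in oxygen. [11C]tracer (63.0–87.3 MBq) given iv via tail-vein catheter. Dynamic PET ran 60 min from injection, followed by CT for anatomy and attenuation correction. Data were reconstructed by MLEM into 24 frames. Regional brain uptake was expressed as SUV time-activity curves.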

[11] = Drug uptake in Sprague-Dawley rat brain striatum mGlr2 rich region assessed as decrease in drug accumulation pretreated with 4-(8-bromo-2-oxo-2,3-dihydro-1H-benzo[b][1,4]diazepin-4-yl)picolinonitrile at 0.2 mg/kg, iv for 20 min before administration of tracer injection by CT scan; type: ADME, organism-based; conditions: in vivo; method in brief: as §1
[12] = Drug metabolism in Cynomolgus monkey plasma assessed as parent compound remaining pretreated with 4-(4-fluorophenyl)-5-((1-methyl-1H-pyrazol-3-yl)methoxy)picolinamide at 1 mg/kg, iv for 20 mins before administration of tracer injection measured after 120 mins by CT scan; type: ADME, organism-based, Macaca fascicularis; conditions: read-out: Stability; method in brief: as §2
[13] = Drug uptake in Sprague-Dawley rat brain striatum mGlr2 rich region by CT scan; type: ADME, tissue-based; conditions: in vivo; method in brief: as §1
[14] = Drug uptake in Sprague-Dawley rat brain cortex mGlr2 rich region by CT scan; type: ADME, tissue-based; conditions: in vivo; method in brief: as §1
[15] = Drug uptake in Sprague-Dawley rat brain striatum mGlr2 rich region assessed as decrease in drug accumulation pretreated with 4-(8-bromo-2-oxo-2,3-dihydro-1H-benzo[b][1,4]diazepin-4-yl)picolinonitrile at 0.2 mg/kg, iv for 1 min before administration of tracer injection by CT scan; type: ADME, organism-based; conditions: in vivo; method in brief: as §1
[16] = Drug uptake in Sprague-Dawley rat brain striatum mGlr2 rich region assessed as decrease in drug accumulation pretreated with 4-(4-fluorophenyl)-5-((1-methyl-1H-pyrazol-3-yl)methoxy)picolinamide at 0.5 mg/kg, iv for 1 min before administration of tracer injection by CT scan; type: ADME, organism-based; conditions: in vivo, pooled result: one value given for 4 cell lines, strains, targets or settings; method in brief: as §1
[17] = Drug uptake in Sprague-Dawley rat brain thalamus mGlr2 rich region assessed as decrease in drug accumulation pretreated with 4-(8-bromo-2-oxo-2,3-dihydro-1H-benzo[b][1,4]diazepin-4-yl)picolinonitrile at 0.2 mg/kg, iv for 20 min before administration of tracer injection by CT scan; type: ADME, organism-based; conditions: in vivo, pooled result: one value given for 4 cell lines, strains, targets or settings; method in brief: as §1
[18] = Drug uptake in Sprague-Dawley rat brain cerebellum mGlr2 rich region by CT scan; type: ADME, tissue-based; conditions: in vivo; method in brief: as §1
[19] = Drug uptake in Sprague-Dawley rat brain hypothalamus mGlr2 rich region by CT scan; type: ADME, tissue-based; conditions: in vivo; method in brief: as §1
[20] = Drug uptake in Sprague-Dawley rat brain cortex mGlr2 rich region assessed as decrease in drug accumulation pretreated with 4-(4-fluorophenyl)-5-((1-methyl-1H-pyrazol-3-yl)methoxy)picolinamide at 0.5 mg/kg, iv for 1 min before administration of tracer injection by CT scan; type: ADME, organism-based; conditions: in vivo; method in brief: as §1
[21] = Drug uptake in Sprague-Dawley rat brain thalamus mGlr2 rich region assessed as decrease in drug accumulation pretreated with 4-(4-fluorophenyl)-5-((1-methyl-1H-pyrazol-3-yl)methoxy)picolinamide at 0.5 mg/kg, iv for 1 min before administration of tracer injection by CT scan; type: ADME, organism-based; conditions: in vivo; method in brief: as §1
[22] = Drug uptake in Sprague-Dawley rat brain cerebellum mGlr2 rich region assessed as decrease in drug accumulation pretreated with 4-(8-bromo-2-oxo-2,3-dihydro-1H-benzo[b][1,4]diazepin-4-yl)picolinonitrile at 0.2 mg/kg, iv for 1 min before administration of tracer injection by CT scan; type: ADME, organism-based; conditions: in vivo; method in brief: as §1
[23] = Drug metabolism in Cynomolgus monkey plasma assessed as retention time of metabolite by measuring pretreated with 4-(4-fluorophenyl)-5-((1-methyl-1H-pyrazol-3-yl)methoxy)picolinamide at 1 mg/kg, iv for 20 min before administration of tracer injection by CT scan; type: ADME, organism-based, Macaca fascicularis; conditions: in vivo; method in brief: as §2
[24] = Drug uptake in Sprague-Dawley rat brain hippocampus mGlr2 rich region by CT scan; type: ADME, tissue-based; conditions: in vivo; method in brief: as §1
[25] = Drug uptake in Sprague-Dawley rat brain thalamus mGlr2 rich region assessed as decrease in drug accumulation pretreated with 4-(8-bromo-2-oxo-2,3-dihydro-1H-benzo[b][1,4]diazepin-4-yl)picolinonitrile at 0.2 mg/kg, iv for 1 min before administration of tracer injection by CT scan; type: ADME, organism-based; conditions: in vivo; method in brief: as §1
[26] = Drug uptake in Sprague-Dawley rat brain […] rich region assessed as decrease in drug accumulation pretreated with 4-(8-bromo-2-oxo-2,3-dihydro-1H-benzo[b][1,4]diazepin-4-yl)picolinonitrile at 0.2 mg/kg, iv for 1 min before administration of tracer injection by CT scan; type: ADME, organism-based; conditions: in vivo; method in brief: as §1
[27] = Drug uptake in Sprague-Dawley rat brain thalamus mGlr2 rich region by CT scan; type: ADME, tissue-based; conditions: in vivo; method in brief: as §1
[28] = Drug uptake in Sprague-Dawley rat brain hippocampus mGlr2 rich region assessed as decrease in drug accumulation pretreated with 4-(8-bromo-2-oxo-2,3-dihydro-1H-benzo[b][1,4]diazepin-4-yl)picolinonitrile at 0.2 mg/kg, iv for 1 min before administration of tracer injection by CT scan; type: ADME, organism-based; conditions: in vivo; method in brief: as §1

COc1ccc(-c2cc(C(N)=O)nc3c2CCC(C)(C)O3)c(F)c1 gave a remaining at 1 h [1] of 94.5%, a logD [2] of 2.94 and a remaining at 1 h [3] of 47.8%.
For CC1(C)CCc2c(-c3ccc(F)cc3F)cc(C(N)=O)nc2O1, the Activity [4] was “Active”, the remaining at 1 h [1] was 95.3% and the logD [2] was 2.81. It also gave a Ki [5] of 0.059 µM and a remaining at 1 h [3] of 94.5%.
[11CH3]Oc1cc(CN2CCc3c(-c4ccc(F)cc4F)cc(C(N)=O)nc3C2)ccn1 showed an SUVmax [6] of 1.7.
Cn1ccc(COc2cnc(C(N)=O)cc2-c2ccc(O[11CH3])cc2F)n1 showed an SUVmax [6] of 1.2.
In the case of CC1(C)CCc2c(-c3ccc(O[11CH3])cc3F)cc(C(N)=O)nc2O1, the Drug uptake [7] is reported as 42.6%, the Drug uptake [8] is reported as 15.2% and the remaining at 20 min [9] is reported as 53%. The SUV [10] was 7.5, the Drug uptake [11] was 11.1% and the remaining at 20 min [12] was 24.8%. For the same molecule, the Drug uptake [13] was “Active”, the Drug uptake [14] was “Active” and the Drug uptake [15] was 41.7%. The Drug uptake [16] was 22.4%, the Drug uptake [17] was 12.7% and the Drug uptake [18] was “Active”. The Drug uptake [19] was “Active”, the Drug uptake [20] was 38.5% and the Drug uptake [21] was 17.1%. The Drug uptake [22] was 39.6%, the Retention_time [23] was 2 min and the Drug uptake [24] was “Active”. The Drug uptake [25] was 41.7%, the Drug uptake [26] was 39.6% and the Drug uptake [27] was “Active”. It also gave a Drug uptake [28] of 41.7%.
